Tests used:
Mus musculus [1] = assay: Toxicity in female CDF1 mouse allografted with mouse P388 cells assessed as animal survival at 6.25 mg/kg, ip administered daily for 9 days as saline with Tween-80 solution starting 24 hrs after tumor inoculation; format: organism-based; parameters: dose 6.25 mg/kg, route intraperitoneal; settings: in vivo
Procedure, shortened: (§1)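 P-388 leukemia ascitic fluid implanted ip. Compound dosed ip in saline with Tween-80 vehicle, once daily for nine doses from 24 h after tumor inoculation. Acute toxicity scored as toxicity-day survivors per group. Survival was followed up to 30 days, with 30-day survival counted as "cure". Follows NCI screening protocols.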

Mus musculus [2] = assay: Toxicity in male CDF1 mouse allografted with mouse P388 cells assessed as animal survival at 12.5 mg/kg, ip administered daily for 9 days as saline with Tween-80 solution starting 24 hrs after tumor inoculation; format: organism-based; parameters: dose 12.5 mg/kg, route intraperitoneal; settings: in vivo; procedure, shortened: as §1
Mus musculus [3] = assay: Toxicity in male CDF1 mouse allografted with mouse P388 cells assessed as animal survival at 6.25 mg/kg, ip administered daily for 9 days as saline with Tween-80 solution starting 24 hrs after tumor inoculation; format: organism-based; parameters: dose 6.25 mg/kg, route intraperitoneal; settings: in vivo; procedure, shortened: as §1
Mus musculus [4] = assay: Toxicity in female CDF1 mouse allografted with mouse P388 cells assessed as animal survival at 400 mg/kg, ip administered daily for 9 days as saline with Tween-80 solution starting 24 hrs after tumor inoculation; format: organism-based; parameters: dose 400 mg/kg, route intraperitoneal; settings: in vivo; procedure, shortened: as §1
P388 [5] = assay: Antitumor activity against mouse P388 cells allografted in female CDF1 mouse assessed as disease cures by measuring 30-days host survival at 25 mg/kg, ip administered daily for 9 days as saline with Tween-80 solution starting 24 hrs after tumor inoculation relative to control; format: functional; settings: route intraperitoneal
Procedure, shortened: (§2)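 P388 ascitic cell inoculum given ip to CDF1 mice of the sex in each line. Nine daily ip doses in saline with Tween-80 as vehicle, starting 24 h after inoculation. Median survival time expressed as %T/C (>125 significant); "cure" defined as 30-day survival.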

P388 [6] = assay: Antitumor activity against mouse P388 cells allografted in female CDF1 mouse assessed as disease cures by measuring 30-days host survival at 12.5 mg/kg, ip administered daily for 9 days as saline with Tween-80 solution starting 24 hrs after tumor inoculation relative to control; format: functional; settings: route intraperitoneal; procedure, shortened: as §2
P388 [7] = assay: Antitumor activity against mouse P388 cells allografted in male CDF1 mouse assessed as disease cures by measuring 30-days host survival at 25 mg/kg, ip administered daily for 9 days as saline with Tween-80 solution starting 24 hrs after tumor inoculation relative to control; format: functional; settings: route intraperitoneal; procedure, shortened: as §2
P388 [8] = assay: Antitumor activity against mouse P388 cells allografted in female CDF1 mouse assessed as disease cures by measuring 30-days host survival at 6.25 mg/kg, ip administered daily for 9 days as saline with Tween-80 solution starting 24 hrs after tumor inoculation relative to control; format: functional; settings: route intraperitoneal; procedure, shortened: as §2
P388 [9] = assay: Antitumor activity against mouse P388 cells allografted in male CDF1 mouse assessed as disease cures by measuring 30-days host survival at 12.5 mg/kg, ip administered daily for 9 days as saline with Tween-80 solution starting 24 hrs after tumor inoculation relative to control; format: functional; settings: route intraperitoneal; procedure, shortened: as §2
P388 [10] = assay: Antitumor activity against mouse P388 cells allografted in male CDF1 mouse assessed as disease cures by measuring 30-days host survival at 6.25 mg/kg, ip administered daily for 9 days as saline with Tween-80 solution starting 24 hrs after tumor inoculation relative to control; format: functional; settings: route intraperitoneal; procedure, shortened: as §2
P388 [11] = assay: Antitumor activity against mouse P388 cells allografted in female CDF1 mouse assessed as change in body weight at 400 mg/kg, ip administered daily for 9 days as saline with Tween-80 solution starting 24 hrs after tumor inoculation; format: functional; settings: route intraperitoneal
Procedure, shortened: (§3)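 Ascitic fluid carrying P388 cells was inoculated ip. Compound was given ip in nine daily doses, starting 24 h after inoculation, in Klucel (hydroxypropylcellulose) suspension or in saline with Tween-80. Body-weight difference (treated minus control) was recorded on day 5. Survival was scored as %T/C of median survival time, and 30-day survival counted as cure.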

P388 [12] = assay: Antitumor activity against mouse P388 cells allografted in female CDF1 mouse assessed as change in body weight at 200 mg/kg, ip administered daily for 9 days as saline with Tween-80 solution starting 24 hrs after tumor inoculation; format: functional; settings: route intraperitoneal; procedure, shortened: as §3
P388 [13] = assay: Antitumor activity against mouse P388 cells allografted in female CDF1 mouse assessed as change in body weight at 100 mg/kg, ip administered daily for 9 days as saline with Tween-80 solution starting 24 hrs after tumor inoculation; format: functional; settings: route intraperitoneal; procedure, shortened: as §3
P388 [14] = assay: Antitumor activity against mouse P388 cells allografted in female CDF1 mouse assessed as change in body weight at 50 mg/kg, ip administered daily for 9 days as saline with Tween-80 solution starting 24 hrs after tumor inoculation; format: functional; settings: route intraperitoneal; procedure, shortened: as §3
P388 [15] = assay: Antitumor activity against mouse P388 cells allografted in female CDF1 mouse assessed as change in body weight at 25 mg/kg, ip administered daily for 9 days as saline with Tween-80 solution starting 24 hrs after tumor inoculation; format: functional; settings: route intraperitoneal; procedure, shortened: as §3
P388 [16] = assay: Antitumor activity against mouse P388 cells allografted in female CDF1 mouse assessed as change in body weight at 12.5 mg/kg, ip administered daily for 9 days as saline with Tween-80 solution starting 24 hrs after tumor inoculation; format: functional; settings: route intraperitoneal; procedure, shortened: as §3
P388 [17] = assay: Antitumor activity against mouse P388 cells allografted in male CDF1 mouse assessed as change in body weight at 50 mg/kg, ip administered daily for 9 days as saline with Tween-80 solution starting 24 hrs after tumor inoculation; format: functional; settings: route intraperitoneal; procedure, shortened: as §3
P388 [18] = assay: Antitumor activity against mouse P388 cells allografted in male CDF1 mouse assessed as change in body weight at 25 mg/kg, ip administered daily for 9 days as saline with Tween-80 solution starting 24 hrs after tumor inoculation; format: functional; settings: route intraperitoneal; procedure, shortened: as §3
P388 [19] = assay: Antitumor activity against mouse P388 cells allografted in female CDF1 mouse assessed as change in body weight at 6.25 mg/kg, ip administered daily for 9 days as saline with Tween-80 solution starting 24 hrs after tumor inoculation; format: functional; settings: route intraperitoneal; procedure, shortened: as §3
P388 [20] = assay: Antitumor activity against mouse P388 cells allografted in male CDF1 mouse assessed as change in body weight at 12.5 mg/kg, ip administered daily for 9 days as saline with Tween-80 solution starting 24 hrs after tumor inoculation; format: functional; settings: route intraperitoneal; procedure, shortened: as §3
P388 [21] = assay: Antitumor activity against mouse P388 cells allografted in male CDF1 mouse assessed as change in body weight at 6.25 mg/kg, ip administered daily for 9 days as saline with Tween-80 solution starting 24 hrs after tumor inoculation; format: functional; settings: route intraperitoneal; procedure, shortened: as §3
Mus musculus [22] = assay: Toxicity in female CDF1 mouse allografted with mouse P388 cells assessed as animal survival at 200 mg/kg, ip administered daily for 9 days as saline with Tween-80 solution starting 24 hrs after tumor inoculation; format: organism-based; parameters: dose 200 mg/kg, route intraperitoneal; settings: in vivo; procedure, shortened: as §1
Mus musculus [23] = assay: Toxicity in female CDF1 mouse allografted with mouse P388 cells assessed as animal survival at 25 mg/kg, ip administered daily for 9 days as saline with Tween-80 solution starting 24 hrs after tumor inoculation; format: organism-based; parameters: dose 25 mg/kg, route intraperitoneal; settings: in vivo; procedure, shortened: as §1
Mus musculus [24] = assay: Toxicity in female CDF1 mouse allografted with mouse P388 cells assessed as animal survival at 12.5 mg/kg, ip administered daily for 9 days as saline with Tween-80 solution starting 24 hrs after tumor inoculation; format: organism-based; parameters: dose 12.5 mg/kg, route intraperitoneal; settings: in vivo; procedure, shortened: as §1
Mus musculus [25] = assay: Toxicity in male CDF1 mouse allografted with mouse P388 cells assessed as animal survival at 25 mg/kg, ip administered daily for 9 days as saline with Tween-80 solution starting 24 hrs after tumor inoculation; format: organism-based; parameters: dose 25 mg/kg, route intraperitoneal; settings: in vivo; procedure, shortened: as §1

In the case of `CCNC(=O)OCc1c(COC(=O)NCC)c(-c2ccc(Cl)c(Cl)c2)n2c1CCC2`, the Activity (Mus musculus [1]) is reported as “Non-toxic”, the Activity (Mus musculus [2]) is reported as “Non-toxic” and the Activity (Mus musculus [3]) is reported as “Non-toxic”. The Activity (Mus musculus [4]) was “Toxic”, the T/C (P388 [5]) was 103% and the T/C (P388 [6]) was 170%. For the same compound, the T/C (P388 [7]) was 165%, the T/C (P388 [8]) was 154% and the T/C (P388 [9]) was 168%. For the same compound, the T/C (P388 [10]) was 168%, the Activity (P388 [11]) was -1.4 g and the Activity (P388 [12]) was -1.4 g. The Activity (P388 [13]) was -3 g, the Activity (P388 [14]) was -4.4 g and the Activity (P388 [15]) was -2.4 g. It also gave an Activity (P388 [16]) of -1.8 g, an Activity (P388 [17]) of -8 g and an Activity (P388 [18]) of -4.4 g. For the same compound, the Activity (P388 [19]) was -1.8 g, the Activity (P388 [20]) was -2.5 g and the Activity (P388 [21]) was -2.1 g. For the same compound, the Activity (Mus musculus [22]) was “Toxic”, the Activity (Mus musculus [23]) was “Non-toxic” and the Activity (Mus musculus [24]) was “Non-toxic”. For the same compound, the Activity (Mus musculus [25]) was “Non-toxic”.
